What all share (type): functional, cell-based
Settings in all cases: time <= 14.0 day

Assay [1] concerns U-266. As to the kind of experiment: Antiproliferative activity against human […] cells treated upto 14 days with replacement of fresh medium containing drug every 3 to 4 days by cell counting kit-8 method. The procedure, abridged:
(§1)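 Screen of histone methylation modifier inhibitors in 6-well plates at 3 × 10^4 to 1 × 10^5 cells/well. Drug at 1 μM or DMSO for up to 14 days, with medium and drug refreshed every 3-4 days. CCK-8 read on days 3-4 and 11-14. Values normalized to DMSO; mean of 5 replications ± SEM; unpaired two-sided t-test.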

Assay [2] concerns RPMI-8226. As to the kind of experiment: Antiproliferative activity against human RPMI-8226 cells treated upto 14 days with replacement of fresh medium containing drug every 3 to 4 days by cell counting kit-8 method. The procedure, abridged: as §1
Assay [3] has as its system KMS-12-PE. The assay can be described thus: Antiproliferative activity against human KMS-12-PE cells treated upto 14 days with replacement of fresh medium containing drug every 3 to 4 days by cell counting kit-8 method. The procedure, abridged:
as §1

Assay [4] concerns KMS-12-BM. The assay can be described thus: Antiproliferative activity against human KMS-12-BM cells treated upto 14 days with replacement of fresh medium containing drug every 3 to 4 days by cell counting kit-8 method. The procedure, abridged:
(§2)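 Screen of histone methylation modifier inhibitors: myeloma cells seeded at 3 × 10^4 to 1 × 10^5 cells/well, exposed to 1 μM inhibitor or DMSO for up to 14 days. Viability read by CCK-8 absorbance at early (days 3-4) and late (days 11-14) time points, normalized to DMSO; means of 5 replications, SEM, unpaired two-sided t-test.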

Assay [5] has as its system MM1.S. The assay can be described thus: Antiproliferative activity against human MM1.S cells treated upto 14 days with replacement of fresh medium containing drug every 3 to 4 days by cell counting kit-8 method. The procedure, abridged: as §2

Active and inactive are the calls of the source. The calls are words filed in the database; no cut-off is given here.

Regarding `O=C(O)c1ccc(CN2CCC(CN[C@@H]3C[C@H]3c3ccccc3)CC2)cc1`, the outcome in assay [1] and in assay [2] was inactive.

For the molecule `CC[C@H](C)n1cc(C)c2c(C(=O)NCc3c(C)cc(C)[nH]c3=O)cc(-c3ccc(N4CCNCC4)nc3)cc21`, the outcome in assay [3] was inactive.

For `COc1cc2c(NC3CCN(C(C)C)CC3)nc(C3CCCCC3)nc2cc1OCCCN1CCCC1`, the result in assay [3] was inactive. In the case of `N[C@@H]1C[C@H]1c1cc(F)cc(F)c1OCc1ccccc1`, the outcome in assay [4] and in assay [5] was inactive.

(Values after ChEMBL document CHEMBL5712901, “DOT1L inhibition blocks multiple myeloma cell proliferation by suppressing IRF4-MYC signaling” (2019).)
